An excerpt weighted towards active compounds, which were near 11% of everything screened.
D1 allo mod: D1 CRE-luciferase signal change, two-sided – cell-based, HEK293 D1, dopamine EC30, D1 allosteric modulator project, primary screen; dopamine EC30 potentiation; actives deviate in either direction; B-score at 10 µM; 58,000 tested, 5.9% active; AID 641, 2007;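 active = luminescence count or its row- and column-corrected plate score outside the 99.7% band of the plate's sample wells, on either side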
SF1 activator: activators of human SF-1, primary screen, cell-based, CHO-K1, Gal4-SF-1 LBD, luciferase luminescence. Steroidogenic factor 1 (Homo sapiens), Q13285. CHO-K1 Gal4-SF-1 LBD luciferase reporter; % increase over DMSO SF-1-specific signal. activation, % at 10 µM. 65,000 tested, 1.9% active. AID 522, 2006;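 active = activation above the mean activation of all tested compounds plus 3 SD, cut at about 50% in these data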
Target sequence (Q13285 whole entry, looked up, the tested form may be a part): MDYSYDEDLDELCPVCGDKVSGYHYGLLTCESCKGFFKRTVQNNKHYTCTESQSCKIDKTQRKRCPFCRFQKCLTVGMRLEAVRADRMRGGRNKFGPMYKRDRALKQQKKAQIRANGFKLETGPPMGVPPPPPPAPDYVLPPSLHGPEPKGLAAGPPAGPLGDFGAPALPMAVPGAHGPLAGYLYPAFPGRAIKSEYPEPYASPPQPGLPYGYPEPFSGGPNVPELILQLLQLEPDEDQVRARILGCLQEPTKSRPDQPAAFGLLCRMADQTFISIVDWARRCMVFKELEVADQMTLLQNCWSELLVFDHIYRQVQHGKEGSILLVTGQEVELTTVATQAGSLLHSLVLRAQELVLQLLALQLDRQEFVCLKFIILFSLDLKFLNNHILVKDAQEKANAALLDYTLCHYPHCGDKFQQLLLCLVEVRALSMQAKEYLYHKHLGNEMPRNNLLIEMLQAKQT
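Material: Transient Gal4-SF-1 LBD reporter, CHO-K1 | Input: 4,000 cells/well | Dosing: One dose, 10 µM compound, 1% DMSO | Incubation: 20 h compound treatment, 37 °C | Detection: SteadyLite luciferase luminescence | Evaluation: Percent activation relative to DMSO median and mock-transfected background | Benchmarks: DMSO-treated SF-1-transfected cells as negative, DMSO-treated mock-transfected cells lacking SF-1 as background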
Htt clearance: clearance of mutant huntingtin inclusions, primary screen, imaging, HeLa Exon1htt(103Q)mCFP, confocal imaging | aggregate imaging; zero = plate's median compound well | inhibition, % at 1.5 µM | 47,000 tested, 0.42% active | AID 853, 2007;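 active = inhibition of aggregate fluorescence above about 70%, also judged a hit by eye on the cell image, limit read from the data, passing the limit was not always enough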;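 note: cells exposed to compound for three days before fixation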
RORA act: activators of orphan receptor RORA, primary screen, cell-based, luminescence | Nuclear receptor ROR-alpha (Homo sapiens), P35398 | CHO-K1 Gal4-RORA LBD luciferase reporter; percent increase over mock-subtracted basal signal | activation, % at 10 µM | 65,000 tested, 1.5% active;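 active = activation above the mean of all tested compounds plus 3 SD, cut at about 49% in these data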;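 note: 0% = DMSO-treated RORA cells and 100% = added signal equal to DMSO minus mock-transfected cells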
M1 antag: antagonists of rat M1 muscarinic receptor | 64,000 tested, 3.4% active | Muscarinic acetylcholine receptor M1 (Rattus norvegicus), P08482 | AID 628, 2007 | B-score at 10 µM | CHO-M1 cells, Fluo-4 calcium, ACh EC80 antagonist mode; stronger effect = lower value;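 active = calcium fluorescence response, raw or row-and-column corrected B-score, differing from the plate sample mean either way at a set confidence level, mostly lower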
M1 agonist: M1 muscarinic receptor agonists, primary screen, CHO-M1 cells, Fluo-4 calcium, agonist mode | Muscarinic acetylcholine receptor M1 | Fluo-4 calcium fluorescence; stronger effect = higher value | AID 626, 2007 | 64,000 tested, 3% active | B-score at 10 µM;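 active = fluorescence rise, raw or as B-score row- and column-corrected plate score, outside the 99.7% band of its plate's samples, either direction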
D1 PAM confirm: D1 receptor positive allosteric modulators, retest, confirmation, cell-based, HEK293 D1, CRE-luciferase, duplicate; shares compounds with D1 allo mod; dopamine EC30 potentiation; stronger effect = higher value; luminescence at 10 µM; 2,200 tested, 88% active;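 active = luminescence in either of two replicates above the same-plate mean plus 3 SD of the low-dose dopamine control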
D1 no dopamine: D1 receptor agonism without dopamine, confirmation, mechanism study for D1 allosteric modulator project, cell-based, HEK293 D1, CRE-luciferase, secondary assay 1. shares compounds with D1 allo mod. luminescence, no dopamine; stronger effect = higher value. luminescence at 10 µM. 1,900 tested, 0.8% active. AID 646, 2007; in the data active = luminescence above about 3900
Isoprot counter: alters isoproterenol CRE-luciferase response in HEK293 cells. 2,200 tested, 63% active. shares compounds with D1 allo mod. calls only at 10 µM. HEK293 D1 CRE-luciferase, isoproterenol EC30 counter-screen;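 active = luminescence in either replicate above plate mean of wells with a partly effective reference agonist dose plus 3 SD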;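 note: isoproterenol raises cAMP through native beta-adrenoceptor Gs so signal bypasses D1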
Starred values were filed as active, the others as inactive; i = inactive; / = not tested or not shown; + = active, no number.

SMILES	D1 allo mod	SF1 activator	Htt clearance	RORA act	M1 antag	M1 agonist	D1 PAM confirm	D1 no dopamine	Isoprot counter
CCOC(=O)c1c(N)nn(C(C)=O)c1-c1ccccc1	19.9*	-11.1	-5.4	0.6	-0.158	-0.105	19148*	1584	+
CCC(C)NC(=O)CS(=O)Cc1nc(-c2cccc(C)c2)oc1C (configuration not stated)	4.54*	-7.9	34.7	8.6	0.123	-1.04	5396	1376	i
CCOC(=O)c1cc2c(=O)n3ccccc3nc2n(CCCOC)c1=NC(=O)c1cccnc1	3.76*	-1.3	-0.3	-11.5	0.647	-0.252	9344*	1684	i
O=C(c1noc2c1CCCCC2)N1CCN(C(c2ccccc2)c2ccccc2)CC1	-0.0228	-19.8	/	-12.0	-0.307	-0.0991	/	/	/
Cc1cccc(-c2nnc3n2N=C(c2ccccc2)CS3)c1	15.5*	-9.7	-19.0	-16.0	0.371	0.157	3880	1728	+
CC12CC(NC(=O)N1CCc1ccccc1)c1cc(Cl)ccc1O2 (configuration not stated)	-0.385	-13.3	65.9	-39.9	-0.0124	0.0498	/	/	/
CC(C)Cn1c(=O)c2c(c3ccccc31)OC(C)C(=O)N2 (configuration not stated)	4.16*	8.6	21.1	-5.8	-0.746	-0.31	7512*	1516	i
CCOC(=O)c1cc2c(C(F)(F)F)cc(-c3cccnc3)nc2o1	5.3*	2.4	/	-15.1	0.414	-0.161	6932*	1600	+
Cn1c(=O)[nH]c(=O)c2c1nc(N1CCCCCC1)n2Cc1cccc2ccccc12	/	-0.9	-42.5	-11.9	0.402	-0.205	/	/	/
COc1ccc(-c2nn(C)c(=O)c3ccccc23)cc1NC(=O)Cn1nc(C)c2ccccc2c1=O	8.64*	4.1	5.8	-11.8	0.293	3.21	19816*	1720	+
CCC(=O)Nc1ccc2c(c1)ncn2-c1ccc(OC)cc1	/	/	-56.8	/	/	/	/	/	/
CC1(C)CC(=O)C2=C(C1)OC(=O)C2(NC(=O)c1cccs1)C(F)(F)F (configuration not stated)	-0.591	2.2	9.6	1.3	0.123	0.00681	/	/	/
CCOC(=O)c1cc2c(=O)n3ccccc3nc2n(CCCOC)c1=NC(=O)C(C)(C)C	4.79*	4.8	/	16.0	-0.63	-1.69	7076*	1412	i
C=CCn1c2ccccc2c2nnc(SCN3C(=O)c4ccccc4C3=O)nc21	9.91*	/	/	/	-2.5	2.33	16236*	1984	+
O=C(c1ccc(S(=O)(=O)N2CCOCC2)cc1)N1CCN(c2ccc(F)cc2)CC1	3.33*	11.5	10.2	-4.4	0.00714	-0.147	5476	1868	i
OCCn1nc2c3ccccc3nc-2n(-c2ccccc2)c1=S	5.86*	-0.3	/	-8.2	-0.881	-0.652	7812*	1556	i
FC(F)(F)c1ccc(-n2ccnc2)nc1	0.0312	-4.4	/	-5.7	0.435	0.762	/	/	/
O=C(CCN1C(=O)C2C3C=CC(C3)C2C1=O)Nc1c(F)cccc1F (configuration not stated)	-0.0178	-27.7	/	-17.6	0.168	0.189	/	/	/
CN(C)CCCN1C(=O)C(=O)/C(=C(/O)c2ccc3c(c2)OCO3)C1c1cccnc1 (configuration not stated)	0.0295	-5.5	-1.6	-9.6	0.459	0.138	/	/	/
COc1ccc(Cc2nnc(SCC(=O)N3CCN(c4ccccc4)CC3)o2)cc1	0.671	-11.2	48.3	16.8	-0.00759	-1.49	/	/	/
CCCCCCc1nc2ccccc2c(=O)n1NC(=O)c1c(O)c2cccc3c2n(c1=O)CC3	/	/	48.5	/	/	/	/	/	/
C=C(C)CSc1nnc(-c2ccccc2)n1N	1.29	17.1	26.0	7.8	-0.591	-0.0287	/	/	/

Screening results: PubChem BioAssay, several laboratories
